Columns and labels:
[1] = tested on: MDR1 (human); assay: Apparent permeability across MDCK cells expressing human MDR1 at 5 uM after 2 hrs by LC-MS analysis; assay type: ADME, cell-based, Canis lupus familiaris; details: dog
How it was run: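 MDCK cells retrovirally transduced with human MDR1, seeded on transwells ≥3 days; bidirectional transport at 5 μM, 2 h, 37 °C, LC/MS quantitation. Papp = (dQ/dt)/(A·C0), A 0.11 cm2; ER = Papp B>A / Papp A>B. Means of at least three experiments.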

[2] = AUC (0 to infinity) in C57BL/6 mouse at 2 umol/kg, iv dosed in N-methyl pyrrolidone/blank plasma (10:90 v/v) by LC/MS/MS analysis; assay type: ADME, organism-based; design: dose 2 umol/kg, time infinity, route intravenous
How it was run: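 Male C57BL/6 mice got a single injection into the saphenous vein under light anaesthesia at 5 mL/kg. Blood was taken at 5 and 30 min and 1, 2, 4, 6 and 8 h (n = 3 per time). Blood was extracted by acetonitrile precipitation and quantified by LC-MS/MS against a weighted linear calibration. AUC came from noncompartmental analysis with 1/Y weighting.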

[3] = Blood clearance in C57BL/6 mouse at 2 umol/kg, iv dosed in N-methyl pyrrolidone/blank plasma (10:90 v/v) by LC/MS/MS analysis; assay type: ADME, organism-based
How it was run: (§1)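 Male C57BL/6 mice, saphenous vein injection under light anesthesia, 5 mL/kg. Blood at 5, 30 min and 1, 2, 4, 6, 8 h; brain at 5 min, 1, 4, 8 h; n = 3/time. LC-MS/MS after acetonitrile precipitation (brain water-homogenized). Noncompartmental analysis, 1/Y weighting, terminal slope from ≥3 points.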

[4] = Volume of distribution at steady state in C57BL/6 mouse at 2 umol/kg, iv dosed in N-methyl pyrrolidone/blank plasma (10:90 v/v) by LC/MS/MS analysis; assay type: ADME, organism-based; details: read-out: Vdss; how it was run: as §1
[5] = Half life in C57BL/6 mouse at 2 umol/kg, iv dosed in N-methyl pyrrolidone/blank plasma (10:90 v/v) by LC/MS/MS analysis; assay type: ADME, organism-based; how it was run: as §1
[6] = tested on: Brain; assay: Drug uptake in APP51/16 transgenic mouse brain at 180 umol/kg, po measured 4 hrs post dosing by LC/MS/MS analysis; assay type: ADME, organism-based; details: in vivo
How it was run: (§2)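 APP51/16 transgenic mice given oral gavage (10 mL/kg); blood and forebrain taken at 4 h postdose. Blood extracted by acetonitrile precipitation; brain homogenized in water, then acetonitrile-precipitated. LC-MS/MS quantitation against weighted linear calibration of analyte/internal standard area ratio.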

[7] = Drug uptake in APP51/16 transgenic mouse blood at 180 umol/kg, po measured 4 hrs post dosing by LC/MS/MS analysis; assay type: ADME, organism-based; details: read-out: Drug uptake; how it was run: as §2
[8] = tested on: Mus musculus; assay: Antialzheimer activity in APP51/16 transgenic mouse expressing human APP51/16Npa and mouse Thy1 assessed as reduction in amyloid beta (1 to 40) reduction at 180 umol/kg, po measured 4 hrs post dosing; assay type: functional; design: scale not given: the % may be the effect or the level left
How it was run: (§3)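 Hemizygous APP51/16 mice (human APP751 wild-type under murine Thy-1 cassette, C57BL/6 background) gavaged (10 mL/kg), decapitated at 4 h. Forebrain homogenized in TBS with protease inhibitors, 1% TX-100 extract, spun 100000 rpm 30 min 4 °C. Aβ40 by 6E10 electrochemiluminescence immunoassay against spiked nontransgenic extract standards; C99 by APP-C8 western blot, densitometry. Two-tailed Student's t test versus vehicle.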

[9] = tested on: Mus musculus; assay: Antialzheimer activity in APP51/16 transgenic mouse expressing human APP51/16Npa and mouse Thy1 assessed as reduction in brain C99 level reduction at 180 umol/kg, po measured 4 hrs post dosing; assay type: functional; design: scale not given: the % may be the effect or the level left; how it was run: as §3
[10] = Oral bioavailability in C57BL/6 mouse at 6 umol/kg dosed in HS15/propylenglycol/citrate buffer, pH 4.75, 50 mM (10/5/85, v/v/v) by LC/MS/MS analysis; assay type: ADME, organism-based; details: in vivo
How it was run: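 Oral gavage (10 mL/kg) to male C57BL/6 mice with iv reference segment (2 μmol/kg, NMP/blank plasma 10:90). Noncompartmental analysis of LC-MS/MS blood profiles, 1/Y weighting; %F = dose-normalized oral AUC / dose-normalized iv AUC × 100, assuming linear pharmacokinetics between doses.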

[11] = AUC (0 to infinity) in C57BL/6 mouse at 60 umol/kg, po dosed in HS15/propylenglycol/citrate buffer, pH 4.75, 50 mM (10/5/85, v/v/v) by LC/MS/MS analysis; assay type: ADME, organism-based; design: dose 60 umol/kg, route oral, time infinity; details: plasma
How it was run: (§4)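 Male C57BL/6 mice were dosed by oral gavage at 10 mL/kg. Blood was sampled at 0.25, 0.5, 1, 2, 4 and 6 h postdose, extracted by acetonitrile precipitation and quantified by LC-MS/MS (typical LLOQ 0.4 ng/mL). AUCinf was obtained by noncompartmental analysis of concentration–time profiles, weighting 1/Y, with at least three terminal log-linear points.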

[12] = tested on: Brain; assay: Drug uptake in C57BL/6 mouse brain at 6 umol/kg, po dosed in HS15/propylenglycol/citrate buffer, pH 4.75, 50 mM (10/5/85, v/v/v) measured 4 hrs post dosing by LC/MS/MS analysis; assay type: ADME, organism-based; details: in vivo, pH 4.75, 4 h
How it was run: (§5)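 Male C57BL/6 mice dosed by oral gavage, 10 mL/kg. Blood sampled 0.25, 0.5, 1, 2, 4, 6 h; brain at 1 and/or 4 h; n = 3 per time. Blood acetonitrile-precipitated, brain water-homogenized then precipitated; LC-MS/MS with weighted linear calibration.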

[13] = Ratio of drug uptake in brain to blood in C57BL/6 mouse at 6 umol/kg, po dosed in HS15/propylenglycol/citrate buffer, pH 4.75, 50 mM (10/5/85, v/v/v) measured 1 hr post dosing by LC/MS/MS analysis; assay type: ADME, organism-based
How it was run: (§6)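 Male C57BL/6 mice received the dose by oral gavage at 10 mL/kg. Blood and brain were collected at 1 and/or 4 h postdose. Brain was homogenised in water, and both matrices were extracted by acetonitrile precipitation and quantified by LC-MS/MS. The ratio is mean brain (nmol/g) over mean blood (nmol/mL) concentration, n = 3.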

[14] = Ratio of drug uptake in brain to blood in C57BL/6 mouse at 6 umol/kg, po dosed in HS15/propylenglycol/citrate buffer, pH 4.75, 50 mM (10/5/85, v/v/v) measured 4 hrs post dosing by LC/MS/MS analysis; assay type: ADME, organism-based; how it was run: as §6
[15] = tested on: Brain; assay: Drug uptake in C57BL/6 mouse brain at 60 umol/kg, po dosed in carboxymethyl cellulose 0.5% w/v in water/Tween 80 (99.5/0.5, v/v) measured 1 hr post dosing by LC/MS/MS analysis; assay type: ADME, organism-based; details: in vivo; how it was run: as §5
[16] = Ratio of drug uptake in brain to blood in C57BL/6 mouse at 60 umol/kg, po dosed in carboxymethyl cellulose 0.5% w/v in water/Tween 80 (99.5/0.5, v/v) measured 1 hr post dosing by LC/MS/MS analysis; assay type: ADME, organism-based; how it was run: as §5
[17] = tested on: Brain; assay: Drug uptake in C57BL/6 mouse brain at 6 umol/kg, po dosed in carboxymethyl cellulose 0.5% w/v in water/Tween 80 (99.5/0.5, v/v) measured 4 hrs post dosing by LC/MS/MS analysis; assay type: ADME, organism-based; details: in vivo; how it was run: as §5
[18] = AUC (0 to infinity) in C57BL/6 mouse at 60 umol/kg, po dosed in carboxymethyl cellulose 0.5% w/v in water/Tween 80 (99.5/0.5, v/v) by LC/MS/MS analysis; assay type: ADME, organism-based; design: dose 60 umol/kg, route oral, time infinity; details: in vivo; how it was run: as §4

Papp at 2 h, 5 µM [1] | AUC(0-inf) [2] | clearance [3] | Vd [4] | half-life [5] | Drug uptake [6] | concentration at 4 h [7] | bioavailability [10] | AUC(0-inf) [11] | Drug uptake [12] | Kp at 1 h [13] | Kp at 4 h [14] | Drug uptake [15] | Kp at 1 h [16] | Drug uptake [17] | AUC(0-inf) [18] | SMILES | Activity [8] | Activity [9]
3 ×10⁻⁶ cm/s | 0.407 µM·h | 82 mL/min/kg | 16.3 L/kg | 2.9 h | 1.5 nmol/g | 3.7 µM | 32% | 4.07 µM·h | 0.01 nmol/g | 0.3 | 0.3 | – | – | – | – | CC(C)(C)c1cccc(CN[C@H]2CS(=O)(=O)C[C@@H](Cc3cc(F)c(N)c(OC(C(F)(F)F)C(F)(F)F)c3)[C@@H]2O)c1 | 6% | 22%
25 ×10⁻⁶ cm/s | 0.3 µM·h | 111 mL/min/kg | 7.2 L/kg | 1.4 h | 1.8 nmol/g | 10.2 µM | – | – | – | – | – | 1.19 nmol/g | 0.3 | 0.11 nmol/g | 14.8 µM·h | CC(C)(C)c1cccc(CN[C@H]2CS(=O)(=O)C[C@@H](Cc3cc(F)c(N)c(OCC(F)(F)F)c3)[C@@H]2O)c1 | 31% | 34%
